Compound activity deposited in PubChem BioAssay by The Scripps Research Institute Molecular Screening Center.
Compounds with a hit are over-represented: about 1.8% of the library has one in this group of screens.
CHRM4 PAM = positive allosteric modulators of human muscarinic M4 receptor | P08173 | CHO-K1 hM4/Gqi5, Fluo-8 calcium fluorescence, ACh EC20; 0% = ACh EC20, 100% = maximal ACh | activation, % at 3 µM | 0.4% of 360,000 active | AID 624126;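 active means activation above its plate's cutoff, the mean activation of sample wells plus 3 SD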
CHRM4 antagonist = blocks acetylcholine activation of human M4 receptor; P08173; CHO-hM4 cells, ACh EC80, Fluo-8 calcium fluorescence; inhibition, % at 3 µM; 0.73% of 360,000 active;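 active means inhibition above its plate's cutoff, the mean inhibition of sample wells plus 3 SD, cut at about 27% in these data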;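 further: 0% = acetylcholine EC80 with DMSO and 100% = DMSO without agonist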
M5 ag = agonists of human muscarinic M5 receptor (CHRM5); P08912; CHO-K1 hM5 cells, Fluo-8 calcium fluorescence; 0% DMSO wells, 100% maximal acetylcholine response; activation, % at 3 µM; 0.19% of 360,000 active;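 active means activation above the run's mean over test compounds plus 3 SD, cut at about 23% in these data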;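 further: signal is peak over basal fluorescence ratio across the kinetic read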
Target sequence (P08912 whole entry, looked up): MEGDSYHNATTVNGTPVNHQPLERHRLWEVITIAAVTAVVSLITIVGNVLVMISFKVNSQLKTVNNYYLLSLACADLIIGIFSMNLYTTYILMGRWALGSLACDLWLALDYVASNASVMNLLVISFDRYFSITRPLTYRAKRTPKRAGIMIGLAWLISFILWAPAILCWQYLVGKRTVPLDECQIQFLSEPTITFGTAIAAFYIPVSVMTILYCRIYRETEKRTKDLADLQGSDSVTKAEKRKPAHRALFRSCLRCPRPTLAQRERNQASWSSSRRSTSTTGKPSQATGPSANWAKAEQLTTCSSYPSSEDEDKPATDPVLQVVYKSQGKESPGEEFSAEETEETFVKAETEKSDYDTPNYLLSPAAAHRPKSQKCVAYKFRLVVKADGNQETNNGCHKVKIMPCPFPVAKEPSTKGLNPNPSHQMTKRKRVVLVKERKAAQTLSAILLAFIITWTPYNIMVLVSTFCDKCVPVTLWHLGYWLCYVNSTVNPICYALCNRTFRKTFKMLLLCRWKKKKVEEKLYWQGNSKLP
M4 ag = agonists of human muscarinic M4 receptor (CHRM4). P08173. CHO-K1 hM4/Gqi5, Fluo-8 calcium fluorescence; vehicle 0%, full acetylcholine response 100%. activation, % at 3 µM. 0.14% of 360,000 active;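 active means activation above the run mean over all test wells plus 3 SD, cut at about 32% in these data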;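 further: peak over basal fluorescence ratio per well then scaled between controls; 0% = DMSO wells and 100% = acetylcholine at EC100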
CHRM5 antagonist = CHRM5 antagonism in calcium assay. P08912. CHO-hM5 cells, Fluo-8 calcium fluorescence, ACh EC80. inhibition, % at 3 µM. 0.59% of 360,000 active. AID 624040;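 active means inhibition above a per-plate cutoff, the mean of that plate's test compounds plus 3 SD, cut at about 27% in these data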;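 further: 0% = acetylcholine EC80 with DMSO and 100% = DMSO without agonist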
CHRM5 PAM = potentiates acetylcholine response at human M5 receptor | 0.3% of 360,000 active | activation, % at 3 µM | CHO-K1 hM5, Fluo-8 calcium, ACh EC20 PAM; 0% = ACh EC20, 100% = ACh EC100 | P08912;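 active means activation above the run cutoff, the mean activation of all test compounds plus 3 SD, cut at about 18% in these data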
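System: CHO-K1 hM5 cells. Reagent: acetylcholine, EC20 level. Compound dosing: single dose, 3 µM nominal final test concentration. Timing: Post-acetylcholine fluorescence recording 140 s. Detection: Fluo-8 calcium fluorescence. Read-out: % activation, ACh-normalized. Benchmarks: ACh EC20 and EC100 wells. Repeats: singlicate, one well per test compound.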
* = called active by the depositor.

SMILES	CHRM4 PAM	CHRM4 antagonist	M5 ag	M4 ag	CHRM5 antagonist	CHRM5 PAM
CN1CCN(Cc2c(C(=O)N/N=C/c3cccc(Br)c3)nnn2-c2nonc2N)CC1	0	-15	-8	3	-10	-2
C=CCNC(=S)NNc1nc2c(c(=O)[nH]1)C1(CCCCC1)Cc1ccccc1-2	-4	4	4	0	-6	9
C1=C(CCNc2ncnc3c2[nH]c2ccccc23)CCCC1	-13	32*	8	14	32*	-14
O=S(=O)(NNc1ccc(F)cc1F)c1cccc(Cl)c1	-19	67*	-3	1	12	-8
O=C(C1CCCO1)N1CCC(O)(c2ccccc2)CC1 (centres undefined)	20*	4	2	1	-4	3
CCC(C)[C@H](NC(=O)N1CC(=O)Nc2ccccc21)C(=O)N[C@H](C(=O)O)c1ccccc1 (some centres undefined)	3	1	-1	2	-8	4
CC(=O)Nc1ccc(S(=O)(=O)Oc2cccc(/C=N/N=C3/NC(=O)C(CC(=O)O)S3)c2)cc1 (centres undefined)	-2	2	4	-1	-3	0
COc1ccc(-c2cc(C3CCN(c4ccc(C(C)=O)cc4[N+](=O)[O-])CC3)[nH]n2)cc1	-10	6	0	6	3	-3
Cc1nc(C)c(-c2ccc(SCC(=O)Nc3ccc(C)c(Cl)c3)nn2)s1	0	9	-2	4	1	-1
O=C(COc1ccc(-c2ccccc2)cc1)NNC(=O)NC1CCCCC1	-21	87*	-2	3	-2	-6
Cc1c(C(=O)NCc2ccc3c(c2)OCO3)oc2ccc(S(=O)(=O)N3CCCCC3)cc12	-27	27*	4	15	15	-19
CC(=O)c1ccc(NC(=O)CSc2nnc(NC(=O)c3ccco3)s2)cc1	21*	1	-3	1	0	9
COc1ccccc1OCC(=O)Nc1ccc(CSc2ccccc2)cc1C	7	1	12	0	0	49*
CN(Cc1ccccc1)C(=O)c1ncn2c1c(=O)[nH]c1cccnc12	2	-8	0	1	-15	9
Cc1ccc(-c2nnc(N3CCOCC3)c3ccccc23)cc1S(N)(=O)=O	1	-8	5	0	-5	19*
CSc1nc(SCCN(C)C)c2c3c(sc2n1)COC(C)(C)C3	7	-14	-1	52*	-7	17
Cc1ccc(OCCCCn2ccnc2C)c(C)c1	-8	-7	-12	13	7	-17
Cc1nnc(SCC(=O)NC(=O)Nc2ccc3c(c2)OCCO3)n1N	-6	5	3	1	-9	9
COCCn1c(=O)[nH]c2cc(C(=O)NC(C)C)ccc2c1=O	20*	-7	-5	0	1	24*
Cc1sc2ncnc(N3CCC(C(=O)Nc4ccc(S(N)(=O)=O)cc4)CC3)c2c1C	18	67*	1	79*	6	3
O=c1c2ccccc2nnn1CSc1nnc(COc2ccc(Cl)cc2)n1Cc1ccco1	8	-19	-2	2	-3	0
COc1ccc([C@H]2CC(=O)C=C(c3cccc(NC(C)=O)c3)C2)cc1	1	5	2	6	-2	0
CCOc1ccccc1NC(=O)c1ccc2c(c1)C(=O)N(CC)C2=O	10	-15	1	1	-3	4
CCc1ccc2oc(=O)cc(CN3CCN(Cc4ccccc4)CC3)c2c1	-18	65*	-8	3	17	-15
CCn1cc(CNCc2cn(C)nc2-c2ccc(C3CCCCC3)cc2)cn1	8	-1	1	11	2	4
SMILES	CHRM4 PAM	CHRM4 antagonist	M5 ag	M4 ag	CHRM5 antagonist	CHRM5 PAM
COc1cc(NC(=O)COc2ccc(-n3ccnc3)cc2)cc(OC)c1	-9	7	3	7	11	-10
O=C(CCN1C(=O)S/C(=C\c2ccccc2)C1=O)NC1CCS(=O)(=O)C1 (centres undefined)	0	11	-1	2	-4	-3
Cc1nc2ccc(NC(=O)c3ccc(Cl)c(S(=O)(=O)N(C)c4ccccc4)c3)cc2s1	0	-14	1	3	-2	2
CC(Sc1nc(-c2ccccc2)c(-c2ccccc2)[nH]1)C(=O)NCC1CCCO1 (centres undefined)	13	-23	0	6	5	-2
c1cc(SC2CCCCC2)cc(-c2nc3cnccn3c2NC2CCCCC2)c1	0	9	6	2	8	7
CC1(Oc2cccc(F)c2)CCN(Cc2csc3ccccc23)C1 (centres undefined)	-4	7	-2	-2	-2	-3
Cc1ccc(S(=O)(=O)NC(=O)C2(C)CCN2C(=O)CCc2ccc(Cl)cc2Cl)nc1 (centres undefined)	4	-5	1	0	-1	3
CCN(CC)c1ncnc2c1ncn2[C@H]1CN(C2CCCC2)C[C@@H](CO)O1	4	-12	2	1	-4	0
Cc1cccc(C)c1-n1cccc1/C=C1/C(=N)N2C(=NC1=O)SN=C2S(C)(=O)=O	-11	8	-10	-1	19	-18
CCN(CC)CC(=O)N1c2ccccc2Sc2ccc(Cl)cc21	-18	85*	-17	0	97*	-49
COC(=O)c1cccc(NC(=O)CC2C(=O)NCCN2C(=O)c2ccc(F)cc2F)c1 (centres undefined)	-2	-11	0	1	10	0
CS(=O)(=O)N(CC(=O)N1CCCCCC1)c1cccc([N+](=O)[O-])c1	-4	-6	-2	1	-9	18*
CN1CCC(OC(c2ccccc2)c2ccc(Cl)cc2)C1 (centres undefined)	-10	58*	-10	5	89*	-41
CC(C)C[C@@H](CO)N(Cc1ccccc1)S(=O)(=O)N(Cc1ccccc1)[C@@H](CO)CC(C)C	-14	26	-1	10	16	-21
Cc1ccc(C(=O)c2coc3c2C(=O)C(=O)c2ccccc2-3)cc1	2	-4	-4	4	36*	-15
Cc1sc2ncnc(N3CCC(C(=O)Nc4cc(Cl)ccc4Cl)CC3)c2c1C	56*	34*	1	36*	5	-8
CCCc1ccc2oc(C(=O)N(Cc3nccn3C)C(C)C)c(C)c2c1	17*	-28	-2	2	-1	10
CCOC(=O)[C@]12CCC=C1N(Cc1ccc3c(c1)OCO3)C(=O)[C@H](CC(=O)N1CCC(c3ccccc3)CC1)C2	-1	-17	-5	0	-14	-4
Cc1ccc(CCNC(=O)CN2CCN(Cc3ccccc3F)C2=O)cc1	30*	-8	-5	2	-2	3
Cc1ccc(C(=O)NNc2ncnc3c2cnn3C)cc1	1	-9	2	1	-5	19*
